# Experiments:
# [1] = test system: Bacillus subtilis; assay: Antibacterial activity against Bacillus subtilis ATCC 6633 at 20 mg/ml after 24 hrs by agar diffusion test; format: functional, organism-based
# How it was run: (§1)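 Agar diffusion: bacteria grown 24 h at 37 °C on nutrient agar; wells cut in the seeded agar are filled with compound solution in DMSO. Read-out is the diameter of the clear zone around the application point.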
# [2] = test system: Bacillus; assay: Antibacterial activity against Bacillus idosus B 241 at 20 mg/ml after 24 hrs by agar diffusion test; format: functional, organism-based; how it was run: as §1
# [3] = test system: Priestia megaterium; assay: Antibacterial activity against Bacillus megaterium NRRL 1353895 at 20 mg/ml after 24 hrs by agar diffusion test; format: functional, organism-based; how it was run: as §1
# [4] = test system: Bacillus mycoides; assay: Antibacterial activity against Bacillus mycoides DSMZ 274 at 20 mg/ml after 24 hrs by agar diffusion test; format: functional, organism-based; how it was run: as §1
# [5] = test system: Bacillus cereus; assay: Antibacterial activity against Bacillus cereus ATCC 11778 at 20 mg/ml after 24 hrs by agar diffusion test; format: functional, organism-based; how it was run: as §1
# [6] = test system: Acinetobacter johnsonii; assay: Antibacterial activity against Acinetobacter johnsonii ATCC 17909 at 20 mg/ml after 24 hrs by agar diffusion test; format: functional; how it was run: as §1
# [7] = test system: Micrococcus luteus; assay: Antibacterial activity against Sarcina lutea ATCC 9341 at 20 mg/ml after 24 hrs by agar diffusion test; format: functional, organism-based; how it was run: as §1
# [8] = test system: Micrococcus luteus; assay: Antibacterial activity against Micrococcus luteus ATCC 9631 at 20 mg/ml after 24 hrs by agar diffusion test; format: functional, organism-based; how it was run: as §1
# [9] = test system: Bacillus subtilis; assay: Antibacterial activity against Bacillus subtilis ATCC 6633 at 4 mg/ml after 24 hrs by agar diffusion test; format: functional, organism-based; how it was run: as §1
# [10] = test system: Bacillus; assay: Antibacterial activity against Bacillus idosus B 241 at 4 mg/ml after 24 hrs by agar diffusion test; format: functional, organism-based; how it was run: as §1
# [11] = test system: Priestia megaterium; assay: Antibacterial activity against Bacillus megaterium NRRL 1353895 at 4 mg/ml after 24 hrs by agar diffusion test; format: functional, organism-based; how it was run: as §1
# [12] = test system: Bacillus mycoides; assay: Antibacterial activity against Bacillus mycoides DSMZ 274 at 4 mg/ml after 24 hrs by agar diffusion test; format: functional, organism-based; how it was run: as §1
# [13] = test system: Bacillus cereus; assay: Antibacterial activity against Bacillus cereus ATCC 11778 at 4 mg/ml after 24 hrs by agar diffusion test; format: functional, organism-based; how it was run: as §1
# [14] = test system: Acinetobacter johnsonii; assay: Antibacterial activity against Acinetobacter johnsonii ATCC 17909 at 4 mg/ml after 24 hrs by agar diffusion test; format: functional; how it was run: as §1
# [15] = test system: Micrococcus luteus; assay: Antibacterial activity against Sarcina lutea ATCC 9341 at 4 mg/ml after 24 hrs by agar diffusion test; format: functional, organism-based; how it was run: as §1
# [16] = test system: Micrococcus luteus; assay: Antibacterial activity against Micrococcus luteus ATCC 9631 at 4 mg/ml after 24 hrs by agar diffusion test; format: functional, organism-based; how it was run: as §1
sequence,measurement,setting,value
GENTAMICIN,inhibition zone (IZ),[1],30 mm
same,inhibition zone (IZ),[2],35 mm
same,inhibition zone (IZ),[3],36 mm
same,inhibition zone (IZ),[4],32 mm
same,inhibition zone (IZ),[5],29 mm
same,inhibition zone (IZ),[6],39 mm
same,inhibition zone (IZ),[7],34 mm
same,inhibition zone (IZ),[8],38 mm
same,inhibition zone (IZ),[9],27 mm
same,inhibition zone (IZ),[10],29 mm
same,inhibition zone (IZ),[11],30 mm
same,inhibition zone (IZ),[12],28 mm
same,inhibition zone (IZ),[13],26 mm
same,inhibition zone (IZ),[14],31 mm
same,inhibition zone (IZ),[15],28 mm
same,inhibition zone (IZ),[16],28 mm

# Source: ChEMBL document CHEMBL1932986, “Synthesis and in vitro antimycobacterial activity of compounds derived from (R)- and (S)-2-amino-1-butanol - The crucial role of the configuration” (Eur J Med Chem, 2012)
